Measurements as given in ChEMBL document CHEMBL5329186, “Identification of novel 1,2,3-triazole isatin derivatives as potent SARS-CoV-2 3CLpro inhibitors via click-chemistry-based rapid screening” (RSC Med Chem, 2023).
Active and inactive are the calls of the source. No cut-off for these calls is given here.

How the values were obtained:
[1] = target: Replicase polyprotein 1ab (Severe acute respiratory syndrome coronavirus 2) (UniProt P0DTD1); assay: Inhibition of SARS-CoV-2 MPro at 5 uM using MCAAVLQSGFR-Lys(Dnp)-Lys-NH2 as substrate incubated for 10 mins by FRET assay
How it was run: (§1)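 3CLpro FRET assay at 5 μM compound, run as the standard protocol (10 min 37 °C preincubation, ex 320/em 405 nm kinetic read). The assay buffer either contained 4 mM DL-dithiothreitol or had none added. Ebselen served as the control.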

[2] = target: Replicase polyprotein 1ab (Severe acute respiratory syndrome coronavirus 2) (UniProt P0DTD1); assay: Inhibition of SARS-CoV-2 MPro at 1 uM using MCAAVLQSGFR-Lys(Dnp)-Lys-NH2 as substrate incubated for 10 mins by FRET assay relative to control
Vero C1008 = assay: Cytotoxicity against African green monkey Vero E6 assessed as inhibition of cell growth at 20 uM incubated for 26 hrs; type: toxicity, cell-based; settings: chlorocebus sabaeus, vero c1008, 26 h
[3] = target: Replicase polyprotein 1ab (Severe acute respiratory syndrome coronavirus 2) (UniProt P0DTD1); assay: Inhibition of SARS-CoV-2 MPro at 5 uM using MCAAVLQSGFR-Lys(Dnp)-Lys-NH2 as substrate in presence of DTT incubated for 10 mins by FRET assay; how it was run: as §1
[4] = Cytotoxicity against African green monkey Vero E6 assessed as inhibition of cell growth incubated for 26 hrs; type: toxicity, cell-based; settings: chlorocebus sabaeus, Vero E6 cells (Vero C1008)
How it was run: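 Vero E6 cells were seeded at 1.7 × 10^4/well in DMEM high glucose/10% FBS and grown 24 h at 37 °C, 5% CO2. Compound was then added in DMEM/5% FBS, final 1% DMSO, for 26 h. Viability was read with the CellTiter 96 aqueous nonradioactive proliferation assay. Values are averages of three or more replicate assays.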

[5] = target: Replicase polyprotein 1ab (Severe acute respiratory syndrome coronavirus 2, UniProt P0DTD1); assay: Inhibition of SARS-CoV-2 MPro using MCAAVLQSGFR-Lys(Dnp)-Lys-NH2 as substrate incubated for 10 mins by FRET assay
How it was run: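 Same 3CLpro FRET protocol (enzyme working 1.5 μM, substrate 500 μM, Tris/NaCl/glycerol buffer pH 7.3, 10 min 37 °C preincubation, ex 320/em 405 nm kinetic read for 10 min). Compounds were tested at 0.1, 0.5, 1 and 5 μM from 5 mM DMSO stocks. IC50 is the average of three independent experiments.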

| Compound | inhibition [1] | inhibition [2] [%] | Activity (Vero C1008) | inhibition [3] | CC50 at 26 h [4] [nM] | IC50 [5] [nM] |
| --- | --- | --- | --- | --- | --- | --- |
| NC(=O)c1ccc2c(c1)C(=O)C(=O)N2Cc1cn(Cc2cccc(Cl)c2)nn1 | Active | 76.4 | Not Active | Active | > 20000 | 440 |
| NC(=O)c1ccc2c(c1)C(=O)C(=O)N2Cc1cn(Cc2ccc(C(F)(F)F)cc2F)nn1 | – | 78.1 | Not Active | – | > 20000 | 530 |
| NC(=O)c1ccc2c(c1)C(=O)C(=O)N2Cc1cn(Cc2ccc(S(N)(=O)=O)cc2)nn1 | – | 73.3 | Not Active | – | > 20000 | 1120 |
| O=c1c2ccccc2[se]n1-c1ccccc1 | Active | – | – | inactive | – | – |
| NC(=O)c1ccc2c(c1)C(=O)C(=O)N2Cc1ccc2ccccc2c1 | Active | 87.3 | Not Active | Active | < 2200 | 300 |
